Five molecules from ChEMBL document CHEMBL1154626, “Novel, potent, and selective quinoxaline-based 5-HT(3) receptor ligands. 1. Further structure-activity relationships and pharmacological characterization” (J Med Chem, 2009) can be followed below.

Data set [1] in a line: Ratio of drug level from brain to plasma in rat at 1 mg/kg, iv. In kind it is ADME, organism-based. More on the design: dose 1 mg/kg, route intravenous. The method, boiled down:
(§1)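 Rats given a single iv injection (0.25–1 mg/kg) and killed 30 min afterwards. Brain/plasma ratio calculated assuming 1 g tissue equals 1 mL water. Three animals per dose, mean ± SEM.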

For data set [2], the target named is T1, 5-hydroxytryptamine receptor 3A (Cavia porcellus, UniProt O70212).
T1 sequence (O70212 whole entry): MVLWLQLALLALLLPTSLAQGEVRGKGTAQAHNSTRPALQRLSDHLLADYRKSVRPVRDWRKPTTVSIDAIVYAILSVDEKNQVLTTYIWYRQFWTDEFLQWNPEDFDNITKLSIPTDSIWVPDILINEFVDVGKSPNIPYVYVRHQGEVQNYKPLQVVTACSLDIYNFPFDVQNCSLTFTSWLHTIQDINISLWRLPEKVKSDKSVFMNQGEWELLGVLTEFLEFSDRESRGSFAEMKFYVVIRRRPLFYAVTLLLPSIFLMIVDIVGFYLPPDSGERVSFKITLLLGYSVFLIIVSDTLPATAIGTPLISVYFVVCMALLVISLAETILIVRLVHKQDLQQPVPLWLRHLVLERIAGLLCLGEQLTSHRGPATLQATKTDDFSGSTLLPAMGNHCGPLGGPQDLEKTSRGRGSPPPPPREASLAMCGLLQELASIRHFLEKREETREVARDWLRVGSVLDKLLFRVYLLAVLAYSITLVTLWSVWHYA
The data set can be described thus: Antagonist activity at 5HT3 receptor in spontaneously beating guinea pig right atrium assessed as inhibition of serotonin-induced maximum response by noncompetitive binding assay. In kind it is tissue-based, Cardiac atrium. The method, boiled down:
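Spontaneously beating guinea pig right atria, exposed 30 min to test compound at 10 μM, followed by cumulative 5-HT log concentration-response curves versus control. Mean ± SEM of five to seven observations.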

Data set [3] has as its system Brain. The data set can be described thus: Drug level in rat brain at 0.5 mg/kg, iv. In kind it is ADME, organism-based. More on the design: dose 0.5 mg/kg, route intravenous. The conditions noted are these: in vivo. The method, boiled down:
(§2)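 Rats dosed iv at 0.25–1 mg/kg and sacrificed 30 min after injection. Mean ± SEM of three animals. Brain/plasma ratio assumes 1 g tissue equals 1 mL water.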

Data set [4] concerns Rattus norvegicus. The data set can be described thus: Plasma concentration in rat at 0.25 mg/kg, iv. More on the design: dose 0.25 mg/kg, route intravenous. The following applies: in vivo. In kind it is ADME, organism-based. A digest of the protocol: as §2
Data set [5] has as its system Rattus norvegicus. The data set can be described thus: Agonist activity at 5HT3 receptor in iv dosed Sprague-Dawley rat assessed as induction of bradycardia measured after 5 to 30 mins post-treatment by von Bezold-Jarisch reflex test. In kind it is functional. A digest of the protocol: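 Urethane-anesthetized rats, compound given iv. Agonism was scored as the compound itself evoking the von Bezold-Jarisch reflex (bradycardia). Antagonism was tested by giving the compound iv 5, 15 or 30 min before phenylbiguanide (PBG) and scoring the reduction of PBG-evoked bradycardia. ED50 is the dose giving half of the maximal bradycardia evoked by the same compound.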

For data set [6], the target named is 5-hydroxytryptamine receptor 4 (Cavia porcellus, UniProt O70528). The data set can be described thus: Displacement of [3H]GR-113808 from 5HT4 receptor in guinea pig striatum. On the technique in general: Displacement assays read how much labelled ligand stays bound in the presence of the test substance.
The target of data set [7] is T1, 5-hydroxytryptamine receptor 3A. The data set can be described thus: Intrinsic activity at 5HT3 receptor in spontaneously beating guinea pig right atrium assessed as positive chronotropic potency relative to serotonin.
The target of data set [8] is T2, 5-hydroxytryptamine receptor 3A (Rattus norvegicus, UniProt P35563).
T2 sequence (P35563 whole entry): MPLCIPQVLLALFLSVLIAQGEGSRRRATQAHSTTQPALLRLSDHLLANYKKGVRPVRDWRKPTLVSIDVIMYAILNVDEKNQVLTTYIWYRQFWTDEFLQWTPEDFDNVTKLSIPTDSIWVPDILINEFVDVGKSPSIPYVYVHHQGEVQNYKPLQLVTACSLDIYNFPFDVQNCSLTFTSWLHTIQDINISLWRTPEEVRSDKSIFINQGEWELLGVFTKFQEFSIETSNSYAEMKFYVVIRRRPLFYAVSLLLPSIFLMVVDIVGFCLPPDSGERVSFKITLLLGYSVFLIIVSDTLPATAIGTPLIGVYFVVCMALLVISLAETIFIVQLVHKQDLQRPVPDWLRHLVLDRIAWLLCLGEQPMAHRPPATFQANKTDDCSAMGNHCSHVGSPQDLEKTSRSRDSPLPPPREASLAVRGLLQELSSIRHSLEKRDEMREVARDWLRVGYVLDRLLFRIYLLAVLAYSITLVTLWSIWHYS
As to the kind of experiment: Displacement of [3H]LY278584 from 5HT3 receptor in rat cortical homogenate. The following applies: read-out: Ki. The method, boiled down:
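Rat cortical homogenate, competition against [3H]LY278584 binding. Ki is the concentration giving half-maximal inhibition of binding, as the mean ± S.E.M. of three determinations.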

A further data set addresses D(2) dopamine receptor (Rattus norvegicus, UniProt P61169). As to the kind of experiment: Displacement of [3H]spiperone from dopamine D2 receptor in rat striatum.
The target of data set [9] is 5-hydroxytryptamine receptor 2A (Rattus norvegicus, UniProt P14842). As to the kind of experiment: Displacement of [3H]ketanserin from 5HT2A receptor in rat cortex.
Another data set concerns the target D(1A) dopamine receptor (Rattus norvegicus, UniProt P18901). The data set can be described thus: Displacement of [3H]SCH-23390 from dopamine D1 receptor in rat striatum.
Data set [10] addresses T3, Alpha-2A adrenergic receptor (Rattus norvegicus, UniProt P22909).
T3 sequence (P22909 whole entry): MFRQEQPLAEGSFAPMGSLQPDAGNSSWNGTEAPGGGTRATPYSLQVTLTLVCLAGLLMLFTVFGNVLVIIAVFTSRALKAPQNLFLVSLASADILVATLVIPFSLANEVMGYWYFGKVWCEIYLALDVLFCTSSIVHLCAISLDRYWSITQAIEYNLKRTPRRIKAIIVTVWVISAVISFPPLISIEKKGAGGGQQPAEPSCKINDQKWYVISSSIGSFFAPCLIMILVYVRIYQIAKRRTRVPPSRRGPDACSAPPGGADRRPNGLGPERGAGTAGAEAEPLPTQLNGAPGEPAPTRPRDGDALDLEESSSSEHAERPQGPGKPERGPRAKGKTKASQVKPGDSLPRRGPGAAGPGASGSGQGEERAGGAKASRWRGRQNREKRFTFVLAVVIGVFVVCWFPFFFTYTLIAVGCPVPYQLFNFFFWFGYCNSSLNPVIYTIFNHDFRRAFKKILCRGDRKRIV
The data set can be described thus: Displacement of [3H]RX821002 from adrenergic alpha2 receptor in rat cortex.

A short description of data set [11]: Ratio of drug level from brain to plasma in rat at 0.5 mg/kg, iv. More on the design: dose 0.5 mg/kg, route intravenous. In kind it is ADME, organism-based. A digest of the protocol:
as §1

Data set [12] deals with Brain. As to the kind of experiment: Drug level in rat brain at 1 mg/kg, iv. In kind it is ADME, organism-based. More on the design: dose 1 mg/kg, route intravenous. The conditions noted are these: read-out: Drug uptake, in vivo. A digest of the protocol:
as §2

Data set [13] concerns the target T4, 5-hydroxytryptamine receptor 1A (Rattus norvegicus, UniProt P19327).
T4 sequence (P19327 whole entry): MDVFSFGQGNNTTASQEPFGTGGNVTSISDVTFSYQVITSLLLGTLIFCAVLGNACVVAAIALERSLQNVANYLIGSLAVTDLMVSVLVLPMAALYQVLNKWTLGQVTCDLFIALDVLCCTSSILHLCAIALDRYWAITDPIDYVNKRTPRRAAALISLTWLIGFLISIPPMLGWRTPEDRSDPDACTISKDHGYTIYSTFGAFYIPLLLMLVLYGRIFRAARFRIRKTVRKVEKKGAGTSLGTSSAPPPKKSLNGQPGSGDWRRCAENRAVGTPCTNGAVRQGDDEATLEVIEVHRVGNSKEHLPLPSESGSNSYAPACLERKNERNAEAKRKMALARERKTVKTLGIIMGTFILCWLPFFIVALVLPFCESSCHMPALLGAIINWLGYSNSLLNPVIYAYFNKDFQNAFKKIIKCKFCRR
The data set can be described thus: Displacement of [3H]8-OHDPAT from 5HT1A receptor in rat hippocampus. In kind it is tissue-based.

In data set [14] the target is T1, 5-hydroxytryptamine receptor 3A. The data set can be described thus: Agonist activity at 5HT3 receptor in voltage-stimulated guinea pig left atrium assessed as positive inotropic potency. In kind it is functional, tissue-based, Cardiac atrium.

As a reminder, the Kp is the ratio of the level in a tissue or fluid to that in plasma or blood. Usually IC50 stands for the concentration that gives 50% inhibition. In general, ED50 refers to the dose that gives a 50% effect, or the effect in half of the subjects. What is called Ki is the equilibrium dissociation constant of an inhibitor or competing ligand from its target. By EC50 is commonly meant the concentration giving half of the maximal effect.

5-hydroxytryptamine receptor 4, sequence (O70528 whole entry): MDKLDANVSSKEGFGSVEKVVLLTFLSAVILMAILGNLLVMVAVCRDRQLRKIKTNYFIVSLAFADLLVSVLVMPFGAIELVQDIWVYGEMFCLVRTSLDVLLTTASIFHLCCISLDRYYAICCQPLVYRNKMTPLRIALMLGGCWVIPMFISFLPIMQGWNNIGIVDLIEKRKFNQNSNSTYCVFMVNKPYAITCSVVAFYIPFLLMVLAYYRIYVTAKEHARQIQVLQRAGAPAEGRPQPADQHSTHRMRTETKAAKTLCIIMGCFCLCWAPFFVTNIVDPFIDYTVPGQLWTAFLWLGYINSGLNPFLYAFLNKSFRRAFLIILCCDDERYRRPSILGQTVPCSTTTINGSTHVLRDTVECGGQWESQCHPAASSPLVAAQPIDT
5-hydroxytryptamine receptor 2A, sequence (P14842 whole entry): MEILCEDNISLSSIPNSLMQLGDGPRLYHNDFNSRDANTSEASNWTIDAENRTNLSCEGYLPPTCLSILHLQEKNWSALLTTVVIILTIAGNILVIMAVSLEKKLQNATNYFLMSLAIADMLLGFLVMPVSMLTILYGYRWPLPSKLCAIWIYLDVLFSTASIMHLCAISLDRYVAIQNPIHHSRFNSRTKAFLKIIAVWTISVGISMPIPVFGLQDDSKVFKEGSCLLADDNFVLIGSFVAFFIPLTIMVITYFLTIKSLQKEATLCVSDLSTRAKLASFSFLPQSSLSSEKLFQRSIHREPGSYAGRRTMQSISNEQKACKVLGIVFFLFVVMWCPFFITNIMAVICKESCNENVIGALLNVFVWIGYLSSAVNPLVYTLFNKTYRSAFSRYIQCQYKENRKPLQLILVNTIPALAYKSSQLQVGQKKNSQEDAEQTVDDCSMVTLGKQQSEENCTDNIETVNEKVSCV
D(1A) dopamine receptor, sequence (P18901 whole entry): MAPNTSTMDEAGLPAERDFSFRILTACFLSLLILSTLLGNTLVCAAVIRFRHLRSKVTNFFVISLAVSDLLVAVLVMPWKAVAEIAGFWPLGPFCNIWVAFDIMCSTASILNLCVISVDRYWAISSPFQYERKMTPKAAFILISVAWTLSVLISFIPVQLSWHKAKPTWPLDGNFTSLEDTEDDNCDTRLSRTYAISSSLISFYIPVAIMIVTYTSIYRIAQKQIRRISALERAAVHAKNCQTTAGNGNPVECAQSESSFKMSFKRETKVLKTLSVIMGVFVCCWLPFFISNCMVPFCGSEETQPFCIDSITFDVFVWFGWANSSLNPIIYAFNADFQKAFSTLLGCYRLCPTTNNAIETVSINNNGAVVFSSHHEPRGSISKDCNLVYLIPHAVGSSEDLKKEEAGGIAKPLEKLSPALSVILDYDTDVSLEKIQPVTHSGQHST
D(2) dopamine receptor, sequence (P61169 whole entry): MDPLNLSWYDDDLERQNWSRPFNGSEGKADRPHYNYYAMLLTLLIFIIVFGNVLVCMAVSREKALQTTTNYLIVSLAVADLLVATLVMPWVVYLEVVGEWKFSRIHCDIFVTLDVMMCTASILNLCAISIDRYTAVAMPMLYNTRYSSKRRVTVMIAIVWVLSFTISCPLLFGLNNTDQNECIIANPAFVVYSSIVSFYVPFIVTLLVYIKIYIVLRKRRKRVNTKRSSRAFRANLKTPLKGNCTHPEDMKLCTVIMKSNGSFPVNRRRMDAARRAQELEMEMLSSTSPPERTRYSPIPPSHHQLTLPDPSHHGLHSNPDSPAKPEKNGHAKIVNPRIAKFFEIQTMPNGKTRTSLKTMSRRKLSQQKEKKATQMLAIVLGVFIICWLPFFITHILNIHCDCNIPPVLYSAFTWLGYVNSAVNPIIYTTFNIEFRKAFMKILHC

Consider `O=C(O)CN1CCN(c2nc3cc(F)ccc3n3cccc23)CC1`, for which the Kp in data set [1] came to 0.03. In addition, the IC50 in data set [2] (read-out: IC50) came out at 1880 nM. In the data set with Brain [3] (BLD = below limit of detection), the Drug uptake entry is given as “BLD”. In the data set on Rattus norvegicus [4], the concentration was 540 nM. Moreover, in the data set with Rattus norvegicus [5], the ED50 was determined as 0.036 mg/kg.
In the case of `c1ccc2nc(N3CCNCC3)ccc2c1` [QUIPAZINE], the Ki in data set [6] was above 10000 nM.
For `CN1CCN(c2nc3ncccc3n3cccc23)CC1`, the EC50 in data set [7] is 340 nM. Also, the Ki in data set [8] worked out at 2.4 nM.
For `Fc1ccc2c(c1)nc(N1CCN(Cc3cnc[nH]3)CC1)c1cccn12`, the Ki in data set [6] was above 10000 nM; on D(2) dopamine receptor, above 10000 nM; in data set [9], above 10000 nM; on D(1A) dopamine receptor it was above 10000 nM; in data set [8] it was 0.68 nM; in data set [10] it was above 10000 nM. In addition, the Ki in data set [13] is above 10000 nM. For the same molecule, the Kp in [1] was determined as 1; in data set [11], 1.3. Also, the IC50 in data set [2] (read-out: IC50) turned out to be 270 nM. Also, the concentration in the data set on Brain [3] (read-out: Drug uptake) is 90 nM; in the data set with Brain [12], 210 nM. The Cp entry in the data set on Rattus norvegicus [4] (BLD = below limit of detection) is on record as “BLD”.
On to `c1ccc(CN2CCN(c3nc4ncccc4n4cccc34)CC2)cc1`, for which the IC50 entry in data set [2] was “Not Active”. In data set [14], the EC50 result is “Not Active”. In addition, the Ki in data set [8] turned out to be 2.2 nM.
